# Laboratory results taken from ChEMBL document CHEMBL1125436, “Anthracene-9,10-diones as potential anticancer agents. Synthesis, DNA-binding, and biological studies on a series of 2,6-disubstituted derivatives” (J Med Chem, 1992).
# Key:
# [1] = Estimated pKa value of the compound; assay type: physicochemical
# [2] = In vitro extracellular concentration required to reduce cell population to 50% against Chinese hamster V79 cells; assay type: functional, cell-based, Cricetulus griseus
# Procedure, shortened: (§1)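 Cells seeded at ca. […] cells mL⁻¹, grown 24 h and counted to confirm log growth, then given compound (acetic acid salt or free base) in aqueous solution. Exposure 2 days for L1210 and Walker 256, 6 days for V79. Surviving cells counted; percent growth inhibition versus untreated controls; value is extracellular concentration giving 50% reduction.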
# Nucleic Acid [3] = assay: Compound was evaluated for the increase in melting temperature (delta Tm) for calf Thymus DNA on interaction with Ligand at DNAp to ligand ratio 40:1; assay type: functional; settings: Bos taurus
# Nucleic Acid [4] = assay: Compound was evaluated for the increase in melting temperature (delta Tm) for calf Thymus DNA on interaction with Ligand at DNAp to ligand ratio 20:1; assay type: functional; settings: Bos taurus
# L1210 = assay: In vitro extracellular concentration required to reduce cell population to 50% against L1210 leukemia cells; assay type: functional, cell-based; settings: Mus musculus; procedure, shortened: as §1
# Nucleic Acid [5] = assay: Compound was evaluated for the increase in melting temperature (delta Tm) for calf Thymus DNA on interaction with Ligand at DNAp to ligand ratio 10:1; assay type: functional; settings: Bos taurus
# [6] = In vitro extracellular concentration required to reduce cell population to 50% against Walker 256 (WS) carcinoma cells; assay type: functional, Rattus norvegicus; procedure, shortened: as §1
# Nucleic Acid [7] = assay: Increase in Melting temperature (delta Tm) for Calf thymus DNA on interaction against ligand (mole ratio of 10:1); assay type: functional; settings: Bos taurus
# Nucleic Acid [8] = assay: Increase in Melting temperature (delta Tm) for Clostridium perfringens DNA on interaction against ligand (mole ratio of 10:1); assay type: functional
# Procedure, shortened: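 Working DNAP 0.10 mM and ligand 0.01 mM. Absorbance at 260 nm was followed against temperature. Tm was taken at the midpoint of the normalized curve and compared with native DNA; mean of ≥3 determinations.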
# Nucleic Acid [9] = assay: Increase in Melting temperature (delta Tm) for Micrococcus lysodeikticus DNA on interaction against ligand (mole ratio of 10:1); assay type: functional; settings: Micrococcus luteus
# Procedure, shortened: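 M. lysodeikticus DNA (28% A+T) in HNE buffer pH 7.0, dialysed and centrifuged before use; DNAP 0.10 mM with ligand 0.01 mM (10:1). A260 monitored against temperature; Tm at midpoint of normalized curve, ΔTm versus native DNA; mean of at least three determinations.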
Structure (SMILES),pKa [1],IC50 [2],ΔTm (Nucleic Acid [3]),ΔTm (Nucleic Acid [4]),IC50 (L1210),ΔTm (Nucleic Acid [5]),IC50 [6],ΔTm (Nucleic Acid [7]),ΔTm (Nucleic Acid [8]),ΔTm (Nucleic Acid [9])
O=C(CN1CCOCC1)Nc1ccc2c(c1)C(=O)c1ccc(NC(=O)CN3CCOCC3)cc1C2=O,7.4,> 100 µM,0.5,0.5,> 100 µM,0.5,> 100 µM,,,
O=C1c2c(O)ccc(O)c2C(=O)c2c(NCCNCCO)ccc(NCCNCCO)c21 [MITOXANTRONE],7.4,,,7.4,0.002 µM,> 15,0.01 µM,> 15,> 26.4,> 11.7
CCN(CC)CCC(=O)Nc1ccc2c(c1)C(=O)c1ccc(NC(=O)CCN(CC)CC)cc1C2=O,10.8,2.9 µM,3.7,7.7,0.34 µM,> 15.5,2.7 µM,> 15.5,> 20.5,> 18.1
O=C(CCN(CCO)CCO)Nc1ccc2c(c1)C(=O)c1ccc(NC(=O)CCN(CCO)CCO)cc1C2=O,9,25.5 µM,3.2,6.1,4.2 µM,10.9,> 100 µM,10.9,11.7,> 15.7
CN1CCN(CCC(=O)Nc2ccc3c(c2)C(=O)c2ccc(NC(=O)CCN4CCN(C)CC4)cc2C3=O)CC1,9,1.8 µM,,4.4,1.7 µM,9.2,3.1 µM,,,
O=C(CCN1CCCCC1CCO)Nc1ccc2c(c1)C(=O)c1ccc(NC(=O)CCN3CCCCC3CCO)cc1C2=O (centres undefined),10,12 µM,4.1,9.2,0.28 µM,> 15.3,3.6 µM,> 15.3,> 18.5,> 14.6
O=C(CCN1CCCCC1)Nc1ccc2c(c1)C(=O)c1ccc(NC(=O)CCN3CCCCC3)cc1C2=O,10.4,1.7 µM,3.7,7.3,0.19 µM,> 15.3,2 µM,> 15.3,> 18.9,> 14.5
CCN(CC)CC(=O)Nc1ccc2c(c1)C(=O)c1ccc(NC(=O)CN(CC)CC)cc1C2=O,10,18 µM,3.7,7.7,27 µM,13.5,19 µM,13.5,16.6,> 16.6
O=C(CN1CCCCC1)Nc1ccc2c(c1)C(=O)c1ccc(NC(=O)CN3CCCCC3)cc1C2=O,10,30 µM,,8.2,76 µM,14.3,> 100 µM,14.3,19,18.4
O=C(CCN1CCN(CCO)CC1)Nc1ccc2c(c1)C(=O)c1ccc(NC(=O)CCN3CCN(CCO)CC3)cc1C2=O,9.5,19.5 µM,2.9,4.6,4.2 µM,7.2,6.6 µM,,,
CN1CCN(CC(=O)Nc2ccc3c(c2)C(=O)c2ccc(NC(=O)CN4CCN(C)CC4)cc2C3=O)CC1,9.5,4.6 µM,4.2,8.2,6.5 µM,13.6,4.6 µM,,,
O=C(CCN1CCOCC1)Nc1ccc2c(c1)C(=O)c1ccc(NC(=O)CCN3CCOCC3)cc1C2=O,8,1.6 µM,,3,0.57 µM,4.9,4.2 µM,,,
O=C(CCN1CCC(CCO)CC1)Nc1ccc2c(c1)C(=O)c1ccc(NC(=O)CCN3CCC(CCO)CC3)cc1C2=O,10,3.95 µM,4.3,8.3,2.3 µM,> 15,5.5 µM,,,
O=C(CCN1CCCCC1CO)Nc1ccc2c(c1)C(=O)c1ccc(NC(=O)CCN3CCCCC3CO)cc1C2=O (centres undefined),10,3.6 µM,3.8,7.9,0.5 µM,14.4,2.8 µM,,,
